Source: paper PMC8006165 (ACS Central Science, 2021)
Several values for one entry are separate records, joined by “and”; a condition that tells them apart may be missing. Equal entries are not always repeated.

What was measured:
[1] = molecular target: Salmonella enterica YihS (SQ-SF isomerase), as measured by SEC-MALS (Salmonella enterica) (UniProt Q8ZKT7); experiment: SEC-MALS
EcYihV [2] = molecular target: T1, EcYihV (Escherichia coli, UniProt P32143); experiment: effect of additive on SF phosphorylation, HPLC-MS/MS; format: biochemical; conditions: 1.0 mM ATP, varied SF, pH 7.5, 30 °C, activator
T1 sequence (P32143 1-298): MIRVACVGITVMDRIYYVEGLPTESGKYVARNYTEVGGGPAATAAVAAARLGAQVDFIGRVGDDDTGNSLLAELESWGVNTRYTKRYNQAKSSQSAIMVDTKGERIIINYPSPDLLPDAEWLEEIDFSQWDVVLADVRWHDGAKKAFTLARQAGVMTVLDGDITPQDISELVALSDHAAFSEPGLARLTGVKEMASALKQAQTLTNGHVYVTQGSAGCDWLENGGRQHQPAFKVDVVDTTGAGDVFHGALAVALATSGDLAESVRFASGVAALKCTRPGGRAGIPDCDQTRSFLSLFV

SeYihT = molecular target: T2, SeYihT (Salmonella enterica, UniProt Q9L7R9); experiment: X-ray structure, in-crystal cleavage of SFP; format: binding; conditions: covalent Schiff base with Lys193
T2 sequence (Q9L7R9 1-292): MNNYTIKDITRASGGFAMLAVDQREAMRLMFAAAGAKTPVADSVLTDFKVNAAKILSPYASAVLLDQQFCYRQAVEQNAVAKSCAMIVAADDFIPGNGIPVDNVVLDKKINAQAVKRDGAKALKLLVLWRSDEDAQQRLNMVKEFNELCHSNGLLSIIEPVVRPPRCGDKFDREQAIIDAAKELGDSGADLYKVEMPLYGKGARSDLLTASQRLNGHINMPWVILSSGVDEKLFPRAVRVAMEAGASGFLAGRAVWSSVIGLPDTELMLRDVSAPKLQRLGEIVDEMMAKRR

EcYihV [3] = molecular target: T1, EcYihV; experiment: SFP production, HPLC-MS/MS; format: biochemical; conditions: substrate inhibition; 1.0 mM ATP; pH 7.5, 5 mM MgCl2, 30 °C; no additive
Outline: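 Recombinant E. coli YihV (36.6 nM) phosphorylating chemically synthesized sulfofructose (SF) to SFP. […] SFP formation was quantified by HPLC-MS/MS on a ZIC-HILIC column. Rates across SF concentrations were fitted to a substrate inhibition kinetic model.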

EcYihV [4] = molecular target: T1, EcYihV; experiment: X-ray structure of cocrystal; format: binding; conditions: with Mg; open and closed subunits
SEC-MALS = molecular target: the molecule itself; experiment: SEC-MALS
purified protein [5] = substrate: O=C(COP(=O)(O)O)[C@@H](O)[C@H](O)[C@H](O)CS(=O)(=O)O; experiment: purified protein; conditions: SFP to SLA and DHAP
purified protein [6] = substrate: Nc1ncnc2c1ncn2[C@@H]1O[C@H](COP(=O)(O)OP(=O)(O)OP(=O)(O)O)[C@@H](O)[C@H]1O; experiment: purified protein; conditions: 1.0 mM SF, 25 mM BTP pH 7.5, 25 mM KCl, 5 mM MgCl2, 30 °C

Salmonella enterica YihS (SQ-SF isomerase), as measured by SEC-MALS (from UniProt Q8ZKT7 2-413) (enzyme)
stoichiometry N [1]: 6

C=C(OP(=O)(O)O)C(=O)O [PEP]
effect of additive on SF phosphorylation, HPLC-MS/MS (EcYihV [2]; 10 mM PEP): by F6P, FBP, PEP, and citrate (through effects on kcat/KM)

O=P(O)(O)OC[C@H]1OC(O)(COP(=O)(O)O)[C@@H](O)[C@@H]1O (some centres unmarked) [FBP]
effect of additive on SF phosphorylation, HPLC-MS/MS (EcYihV [2]; 10 mM FBP): by F6P, FBP, PEP, and citrate (through effects on kcat/KM)

O=C(CO)COP(=O)(O)O [DHAP]
X-ray structure, in-crystal cleavage of SFP (SeYihT): a new Schiff base formed with a DHAP molecule could be modeled

O=S(=O)(O)C[C@H]1OC(O)(CO)[C@@H](O)[C@@H]1O (some centres unmarked) [SF, 6-deoxy-6-sulfofructose]
KI (EcYihV [3]): 8.5 ± 2.8 mM

Nc1ncnc2c1ncn2[C@@H]1O[C@H](COP(=O)(O)OP(=O)(O)NP(=O)(O)O)[C@@H](O)[C@H]1O [AMPPNP]
X-ray structure of cocrystal (EcYihV [4]): AMPPNP resulted in the EcYihV·AMPPNP·Mg complex showing a surface-accessible nucleotide binding site

B1: Salmonella enterica YihT (sulfofructose-1-phosphate aldolase) (enzyme, UniProt Q9L7R9 1-292, looked up)
chain: MNNYTIKDITRASGGFAMLAVDQREAMRLMFAAAGAKTPVADSVLTDFKVNAAKILSPYASAVLLDQQFCYRQAVEQNAVAKSCAMIVAADDFIPGNGIPVDNVVLDKKINAQAVKRDGAKALKLLVLWRSDEDAQQRLNMVKEFNELCHSNGLLSIIEPVVRPPRCGDKFDREQAIIDAAKELGDSGADLYKVEMPLYGKGARSDLLTASQRLNGHINMPWVILSSGVDEKLFPRAVRVAMEAGASGFLAGRAVWSSVIGLPDTELMLRDVSAPKLQRLGEIVDEMMAKRR
stoichiometry N (SEC-MALS): 4 | Km (purified protein [5]): 3570 ± 420 µM | kcat (purified protein [5]): 47.7 ± 2.4 s⁻¹

B2: E. coli YihV (sulfofructose kinase) (enzyme, UniProt P32143 1-298, looked up)
chain: MIRVACVGITVMDRIYYVEGLPTESGKYVARNYTEVGGGPAATAAVAAARLGAQVDFIGRVGDDDTGNSLLAELESWGVNTRYTKRYNQAKSSQSAIMVDTKGERIIINYPSPDLLPDAEWLEEIDFSQWDVVLADVRWHDGAKKAFTLARQAGVMTVLDGDITPQDISELVALSDHAAFSEPGLARLTGVKEMASALKQAQTLTNGHVYVTQGSAGCDWLENGGRQHQPAFKVDVVDTTGAGDVFHGALAVALATSGDLAESVRFASGVAALKCTRPGGRAGIPDCDQTRSFLSLFV
stoichiometry N (SEC-MALS): 2 and 4 | Km (purified protein [6]): 1000 ± 200 µM | kcat (purified protein [6]): 3.1 s⁻¹ | kcat/Km (purified protein [6]): 3200 M⁻¹ s⁻¹

B3: E. coli YihT (sulfofructose-1-phosphate aldolase) (enzyme, UniProt P32141 1-292, looked up)
chain: MNKYTINDITRASGGFAMLAVDQREAMRMMFAAAGAPAPVADSVLTDFKVNAAKALSPYASAILVDQQFCYRQVVEQNAIAKSCAMIVAADEFIPGNGIPVDSVVIDRKINPLQIKQDGGKALKLLVLWRSDEDAQQRLDMVKEFNELCHSHGLVSIIEPVVRPPRRGDKFDREQAIIDAAKELGDSGADLYKVEMPLYGKGPQQELLCASQRLNDHINMPWVILSSGVDEKLFPRAVRVAMTAGASGFLAGRAVWASVVGLPDNELMLRDVCAPKLQQLGDIVDEMMAKRR
stoichiometry N (SEC-MALS): 4
